According to ChEMBL document CHEMBL2311288, “Discovery of liver-targeted inhibitors of stearoyl-CoA desaturase (SCD1)” (Bioorg Med Chem Lett, 2013):

Columns and labels:
[1] = Cmax in rat at 10 mg/kg; type: ADME, organism-based; design: dose 10 mg/kg; conditions: in vivo
Summary of the method: (§1)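 Rats were given a single 10 mg/kg dose. Plasma exposure (AUC, Cmax) was determined, and drug concentrations in plasma, brain and liver were measured at 6 h post-dose. The liver/plasma ratio was taken from the 6 h levels.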

[2] = AUC (0 to 24 hrs) in CD-1 mouse at 300 mg/kg, po; type: ADME, organism-based; design: time < 24 hr, dose 300 mg/kg, route oral; conditions: plasma
Summary of the method: (§2)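 Male CD-1 mice received single daily oral gavage doses of 30, 100 or 300 mg/kg for 2 weeks. Plasma drug levels were determined on Day 13, and exposure was expressed as AUC(0–24 h).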

[3] = system: Mus musculus; test: Toxicity in CD-1 mouse assessed as tubular atrophy of the testes up to 300 mg/kg, po; type: organism-based, Testis; design: dose 300 mg/kg, route oral; conditions: in vivo
[4] = system: Mus musculus; test: Toxicity in CD-1 mouse assessed as eyes (corneal degeneration, inflammation) up to 300 mg/kg, po; type: organism-based, Cornea; design: dose 300 mg/kg, route oral; conditions: in vivo
[5] = system: Mus musculus; test: Toxicity in CD-1 mouse assessed as decrease in absolute peri-renal fat weight at 100 to 300 mg/kg, po relative to control; type: organism-based; design: dose 100-300 mg/kg, route oral; conditions: in vivo
[6] = AUC (0 to 24 hrs) in CD-1 mouse at 30 mg/kg, po; type: ADME, organism-based; design: time < 24 hr, dose 30 mg/kg, route oral; conditions: plasma; summary of the method: as §2
[7] = Ratio of drug level in liver to plasma of rat at 10 mg/kg measured after 6 hrs; type: ADME, organism-based; design: dose 10 mg/kg; summary of the method: as §1
[8] = system: Mus musculus; test: Toxicity in CD-1 mouse assessed as relative liver weight at 100 mg/kg, po; type: organism-based; design: dose 100 mg/kg, route oral; conditions: in vivo
[9] = system: Mus musculus; test: Toxicity in CD-1 mouse assessed as eyelid atrophy of sebaceous gland up to 300 mg/kg, po; type: organism-based; design: dose 300 mg/kg, route oral; conditions: in vivo
[10] = Drug level in liver in rat at 10 mg/kg measured after 6 hrs; type: ADME, organism-based; design: dose 10 mg/kg; conditions: read-out: Drug uptake; summary of the method: as §1
[11] = target: T1, Acyl-CoA desaturase 1 (Rattus norvegicus, UniProt P07308); test: Inhibition of rat SCD1 by rat microsomal assay
T1 sequence (P07308 whole entry): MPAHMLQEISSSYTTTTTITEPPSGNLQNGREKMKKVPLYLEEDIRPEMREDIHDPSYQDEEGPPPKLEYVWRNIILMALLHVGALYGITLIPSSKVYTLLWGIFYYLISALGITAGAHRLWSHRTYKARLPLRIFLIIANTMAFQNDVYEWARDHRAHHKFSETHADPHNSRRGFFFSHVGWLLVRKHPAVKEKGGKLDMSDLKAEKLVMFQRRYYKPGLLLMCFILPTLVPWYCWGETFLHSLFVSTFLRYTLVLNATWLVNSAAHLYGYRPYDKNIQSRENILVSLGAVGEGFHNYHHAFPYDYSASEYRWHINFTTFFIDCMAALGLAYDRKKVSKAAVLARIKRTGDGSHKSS
Summary of the method: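 Microsomal desaturase activity was measured in 100 mM Tris HCl pH 7.3 with 2 mM NADH and [9,10-3H]stearoyl-CoA for 15 min at room temperature. The reaction was stopped on ice with trichloroacetic acid, then passed through activated charcoal, and tritium in the filtrate was counted. Compounds were tested in 2% DMSO final. Percent inhibition = (total−sample)/(total−blank)×100, with the blank set by 10⁻⁴ M of a standard inhibitor.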

[12] = system: Mus musculus; test: Toxicity in mouse assessed as abnormalities in eyes at 30 mg/kg; type: organism-based; design: dose 30 mg/kg; conditions: in vivo
[13] = system: Mus musculus; test: Toxicity in CD-1 mouse assessed as absolute liver weight at 300 mg/kg, po; type: organism-based; design: dose 300 mg/kg, route oral; conditions: in vivo
[14] = system: Mus musculus; test: Toxicity in CD-1 mouse assessed as relative liver weight at 300 mg/kg, po; type: organism-based; design: dose 300 mg/kg, route oral; conditions: in vivo
[15] = system: Mus musculus; test: Toxicity in CD-1 mouse assessed as decrease in relative peri-renal fat weight at 100 to 300 mg/kg, po relative to control; type: organism-based; design: dose 100-300 mg/kg, route oral; conditions: in vivo
[16] = system: Mus musculus; test: Toxicity in CD-1 mouse assessed as inhibition of fatty acid metabolism measured as lesions in eyes and skin at 30 to 300 mg/kg, po for 2 weeks; type: organism-based; design: dose 30-300 mg/kg, route oral; conditions: in vivo, 336 h
[17] = AUC (0 to 24 hrs) in CD-1 mouse at 100 mg/kg, po; type: ADME, organism-based; design: time < 24 hr, dose 100 mg/kg, route oral; conditions: plasma; summary of the method: as §2
[18] = system: Mus musculus; test: Toxicity in CD-1 mouse assessed as minimal Leydig cell hyperplasia of the testes at 300 mg/kg, po; type: organism-based, Testis; design: dose 300 mg/kg, route oral; conditions: in vivo
[19] = system: Mus musculus; test: Toxicity in CD-1 mouse assessed as effect on body weight up to 300 mg/kg, po; type: organism-based; design: dose 300 mg/kg, route oral; conditions: in vivo
[20] = Plasma concentration in AKR/J mouse at 30 mg/kg measured after 4 hrs; type: ADME, organism-based; design: dose 30 mg/kg
Summary of the method: (§3)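 Male AKR/J mice, 7 weeks old (n = 10/group) and fed a 10% kcal low-fat diet, were given oral doses of 1, 3, 10 or 30 mg/kg. Plasma was collected 4 h after dosing, and drug concentration in that plasma was measured.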

[21] = system: Mus musculus; test: Toxicity in CD-1 mouse assessed as effect on food consumption up to 300 mg/kg, po; type: organism-based; design: dose 300 mg/kg, route oral; conditions: in vivo
[22] = system: Mus musculus; test: Toxicity in CD-1 mouse assessed as atrophy of the harderian and meibomian glands up to 300 mg/kg, po; type: organism-based; design: dose 300 mg/kg, route oral; conditions: in vivo
[23] = Plasma concentration in AKR/J mouse at 1 mg/kg measured after 4 hrs; type: ADME, organism-based; design: dose 1 mg/kg; summary of the method: as §3
[24] = Plasma concentration in rat at 10 mg/kg measured after 6 hrs; type: ADME, organism-based; design: dose 10 mg/kg; summary of the method: as §1
[25] = system: Mus musculus; test: Toxicity in CD-1 mouse assessed as meibomian gland (atrophy, squamous metaplasia) up to 300 mg/kg, po; type: organism-based; design: dose 300 mg/kg, route oral; conditions: in vivo
[26] = system: Mus musculus; test: Toxicity in CD-1 mouse assessed as absolute liver weight at 100 mg/kg, po; type: organism-based; design: dose 100 mg/kg, route oral; conditions: in vivo
[27] = system: Rattus norvegicus; test: AUC in rat at 10 mg/kg; type: ADME, organism-based, Plasma; design: dose 10 mg/kg; conditions: in vivo; summary of the method: as §1
[28] = Plasma concentration in AKR/J mouse at 10 mg/kg measured after 4 hrs; type: ADME, organism-based; design: dose 10 mg/kg; summary of the method: as §3
[29] = system: Mus musculus; test: Toxicity in mouse assessed as abnormalities in skin at 30 mg/kg; type: organism-based; design: dose 30 mg/kg; conditions: in vivo
[30] = system: Mus musculus; test: Toxicity in CD-1 mouse assessed as skin atrophy of sebaceous gland up to 300 mg/kg, po; type: organism-based; design: dose 300 mg/kg, route oral; conditions: in vivo
[31] = Plasma concentration in AKR/J mouse at 3 mg/kg measured after 4 hrs; type: ADME, organism-based; design: dose 3 mg/kg; summary of the method: as §3

Cmax [1]: 495 ng/g
AUC(0-t) at 24 h [2]: 1520 µM·h
AUC(0-t) at 24 h [6]: 114 µM·h
Kp at 6 h [7]: 56
concentration at 6 h [10]: 19200 ng/g
IC50 [11]: 8 nM
AUC(0-t) at 24 h [17]: 565 µM·h
concentration at 4 h [20]: 1740 ng/mL
concentration at 4 h [23]: 0.64 ng/mL
concentration at 6 h [24]: 345 ng/g
AUC [27]: 2308 ng·h/g
concentration at 4 h [28]: 135 ng/mL
concentration at 4 h [31]: 45 ng/mL
SMILES: O=C(O)c1cnc(N2CCC3(CC2)CCN(Cc2cccc(C(F)(F)F)c2)c2ccccc2O3)s1
Activity [3]: Toxic
Activity [4]: Toxic
Activity [5]: Toxic
Activity [8]: 20%
Activity [9]: Toxic
Activity [12]: Non-toxic
Activity [13]: 29%
Activity [14]: 33%
Activity [15]: Toxic
Activity [16]: Toxic
Activity [18]: Toxic
Activity [19]: Non-toxic
Activity [21]: Non-toxic
Activity [22]: Toxic
Activity [25]: Toxic
Activity [26]: 19%
Activity [29]: Non-toxic
Activity [30]: Toxic
